Here are results for two molecules from ChEMBL document CHEMBL4354813, “Design, Synthesis, and Pharmacological Evaluation of Potent Positive Allosteric Modulators of the Glucagon-like Peptide-1 Receptor (GLP-1R)” (J Med Chem, 2020).

Experiment [1] addresses T1, Glucagon-like peptide 1 receptor (Homo sapiens, UniProt P43220). Nature of the experiment: Positive allosteric modulator activity at human GLP-1R expressed in PSC-HEK293 cells in presence of EC20 level of GLP1(9-36)NH2 incubated for 30 mins by HTRF cAMP assay. Format: functional, cell-based. In a few lines:
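Thaw-and-use PSC-HEK293 cells stably expressing human GLP-1R, 2000 cells/well in HBSS/20 mM HEPES/0.1% BSA with 2 mM IBMX. Enhancer format: compound dose-response plus fixed EC20 GLP1(9-36)NH2. Shift format: GLP1(9-36)NH2 dose-response plus 10 or 3 μM compound. 30 min at room temperature. EC50 from a 4-parameter logistic fit.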
(In general: In TR-FRET formats the signal depends on donor and acceptor labels being close together.)

In experiment [2] the target is T1, Glucagon-like peptide 1 receptor. Nature of the experiment: Positive allosteric modulator activity at human GLP-1R expressed in PSC-HEK293 cells in presence of EC20 level of GLP1(9-36)NH2 incubated for 30 mins by HTRF cAMP assay relative to control. Type of experiment: functional, cell-based. The gist of the method:
(§1)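 Thaw-and-use PSC-HEK293 cells stably expressing human GLP-1R, 2000 cells/well in HBSS/20 mM HEPES/0.1% BSA with 2 mM IBMX. Enhancer format: compound dose-response plus fixed EC20 GLP1(9-36)NH2. Shift format: GLP1(9-36)NH2 dose-response plus 10 or 3 μM compound. 30 min at room temperature. HTRF cAMP read after 1 h lysis (665/620 nm). EC50 from a 4-parameter logistic fit.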

The target is the same in experiment [3]. Nature of the experiment: Positive allosteric modulator activity at GLP-1R in human 1.1B4 cells in presence of EC20 level of GLP1(9-36)NH2 incubated for 30 mins by HTRF cAMP assay. Format: functional, cell-based. The settings on record: read-out: EC50. In a few lines:
(§2)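 Human pancreatic β-cell line 1.1B4, 20,000 cells/well cultured overnight, washed twice; compound concentration-response with fixed 10 nM GLP1(9-36)NH2, 30 min. cAMP by HTRF 665/620 ratio, normalised to buffer (1x HBSS, 0.1% BSA, 1 mM IBMX; 0%) and GLP-1(7-36)NH2 (100%); 4-parameter logistic fit.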

For experiment [4] the target is unchanged. Nature of the experiment: Positive allosteric modulator activity at human GLP-1R expressed in PSC-HEK293 cells assessed as potentiation of GLP1(9-36)NH2-induced cAMP accumulation by measuring shift in EC50 of endogenous GLP1(9-36)NH2 at 3 uM incubated for 30 mins by HTRF cAMP assay relative to control. Type of experiment: functional, cell-based. The gist of the method: as §1
A general note: cAMP levels reflect the balance of adenylyl cyclase and phosphodiesterase activity.

For experiment [5] the target is unchanged. Nature of the experiment: Positive allosteric modulator activity at GLP-1R in human 1.1B4 cells in presence of EC20 level of GLP1(9-36)NH2 incubated for 30 mins by HTRF cAMP assay relative to control. Format: functional, cell-based. The gist of the method:
as §2

In experiment [6] the target is T2, Glucagon-like peptide 1 receptor (Mus musculus) (UniProt O35659).
T2 sequence (whole entry): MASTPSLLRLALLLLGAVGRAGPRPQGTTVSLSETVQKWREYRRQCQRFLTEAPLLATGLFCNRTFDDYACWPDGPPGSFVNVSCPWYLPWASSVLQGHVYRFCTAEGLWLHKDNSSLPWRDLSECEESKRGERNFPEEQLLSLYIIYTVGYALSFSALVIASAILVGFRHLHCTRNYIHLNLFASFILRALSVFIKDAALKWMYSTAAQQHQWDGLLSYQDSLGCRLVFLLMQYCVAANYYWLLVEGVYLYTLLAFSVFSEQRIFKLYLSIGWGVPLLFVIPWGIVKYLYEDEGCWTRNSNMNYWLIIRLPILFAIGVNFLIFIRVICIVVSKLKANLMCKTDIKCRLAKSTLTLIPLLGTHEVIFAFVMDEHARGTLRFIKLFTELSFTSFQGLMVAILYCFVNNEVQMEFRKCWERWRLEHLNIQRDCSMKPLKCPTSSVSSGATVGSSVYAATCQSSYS
As to the kind of experiment: Positive allosteric modulator activity at GLP-1R in mouse MIN6-c4 cells assessed as effect on glucose-mediated increase in intracellular Ca2+ level by FLIPR assay relative to control. Type of experiment: functional, cell-based.

In experiment [7] the test system is HEK293. Nature of the experiment: Effect on cAMP accumulation in parental HEK293 cells incubated for 30 mins by HTRF cAMP assay. Type of experiment: functional, cell-based. The settings on record: Homo sapiens.
Experiment [8] addresses T1, Glucagon-like peptide 1 receptor. Nature of the experiment: Activity at human GLP-1R expressed in PSC-HEK293 cells incubated for 30 mins by HTRF cAMP assay. Type of experiment: functional, cell-based.
Experiment [9] has as its target Glucagon receptor (Homo sapiens) (UniProt P47871). As to the kind of experiment: Activity at human GCGR expressed in PSC-HEK293 cells incubated for 30 mins by HTRF cAMP assay. Type of experiment: functional, cell-based.
For experiment [10], the target named is T3, Gastric inhibitory polypeptide receptor (Homo sapiens) (UniProt P48546).
T3 sequence (whole entry): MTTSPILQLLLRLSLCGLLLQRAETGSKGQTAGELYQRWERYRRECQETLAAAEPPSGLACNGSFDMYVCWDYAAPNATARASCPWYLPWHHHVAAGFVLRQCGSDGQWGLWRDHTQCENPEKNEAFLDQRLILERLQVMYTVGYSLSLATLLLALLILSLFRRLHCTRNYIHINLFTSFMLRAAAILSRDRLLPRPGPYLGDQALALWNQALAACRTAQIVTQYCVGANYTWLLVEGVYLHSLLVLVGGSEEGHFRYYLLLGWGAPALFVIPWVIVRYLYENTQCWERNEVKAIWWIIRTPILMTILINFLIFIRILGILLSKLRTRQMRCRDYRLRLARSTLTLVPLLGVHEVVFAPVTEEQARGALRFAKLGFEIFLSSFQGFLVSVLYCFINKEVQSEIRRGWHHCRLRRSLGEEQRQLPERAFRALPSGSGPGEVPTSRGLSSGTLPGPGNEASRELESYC
As to the kind of experiment: Activity at human GIPR expressed in PSC-HEK293 cells incubated for 30 mins by HTRF cAMP assay. Format: functional, cell-based.

The target of experiment [11] is T1, Glucagon-like peptide 1 receptor. Nature of the experiment: Positive allosteric modulator activity at human GLP-1R expressed in PSC-HEK293 cells assessed as potentiation of GLP-1(7-36)NH2-induced cAMP accumulation incubated for 30 mins by HTRF cAMP assay relative to control. Format: functional, cell-based.
Experiment [12] has the same target. Nature of the experiment: Positive allosteric modulator activity at human GLP-1R expressed in PSC-HEK293 cells assessed as potentiation of oxyntomodulin-induced cAMP accumulation incubated for 30 mins by HTRF cAMP assay relative to control. Type of experiment: functional, cell-based. The gist of the method: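 Counterscreen in HEK293 cells with recombinant receptor, 2000 cells/well, 2 mM IBMX, 30 min at room temperature. Compound tested with 10 nM oxyntomodulin (GLP-1R cells) or with GLP-1(9-36)NH2 in glucagon-receptor-overexpressing cells. cAMP read by HTRF at 665/620 nm.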

Experiment [13] has as its target Glucagon receptor (Homo sapiens) (UniProt P47871). Nature of the experiment: Positive allosteric modulator activity at human GCGR expressed in PSC-HEK293 cells assessed as potentiation of GLP-1(9-36)NH2-induced cAMP accumulation incubated for 30 mins by HTRF cAMP assay relative to control. Format: functional, cell-based.
Experiment [14] has as its target T2, Glucagon-like peptide 1 receptor (Mus musculus). As to the kind of experiment: Inhibition of 15 mM glucose-mediated increase in intracellular Ca2+ level in mouse MIN6-c4 cells at 0.12 to 30 uM by FLIPR assay relative to control. Type of experiment: functional, cell-based.
Experiment [15] concerns the target T1, Glucagon-like peptide 1 receptor. As to the kind of experiment: Positive allosteric modulator activity at human GLP-1R expressed in PSC-HEK293 cells assessed as potentiation of cAMP accumulation incubated for 30 mins by HTRF cAMP assay.

Active and inactive are the calls of the source. The rule behind the calls is not given here.

Sequence of Glucagon receptor (Homo sapiens) (P47871 whole entry): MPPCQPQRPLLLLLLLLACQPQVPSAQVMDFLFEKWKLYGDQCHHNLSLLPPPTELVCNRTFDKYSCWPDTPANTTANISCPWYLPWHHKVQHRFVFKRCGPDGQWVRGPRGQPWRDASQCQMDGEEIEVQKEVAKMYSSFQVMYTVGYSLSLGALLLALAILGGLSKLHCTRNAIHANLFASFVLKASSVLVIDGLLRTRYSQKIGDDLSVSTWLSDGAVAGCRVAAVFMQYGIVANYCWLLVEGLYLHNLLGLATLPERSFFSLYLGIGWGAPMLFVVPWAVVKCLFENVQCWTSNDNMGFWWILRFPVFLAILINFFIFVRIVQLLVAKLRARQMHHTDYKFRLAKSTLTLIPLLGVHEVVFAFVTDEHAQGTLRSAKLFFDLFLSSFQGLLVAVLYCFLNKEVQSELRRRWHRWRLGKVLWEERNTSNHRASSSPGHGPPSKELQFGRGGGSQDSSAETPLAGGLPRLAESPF
T1 sequence (P43220 whole entry): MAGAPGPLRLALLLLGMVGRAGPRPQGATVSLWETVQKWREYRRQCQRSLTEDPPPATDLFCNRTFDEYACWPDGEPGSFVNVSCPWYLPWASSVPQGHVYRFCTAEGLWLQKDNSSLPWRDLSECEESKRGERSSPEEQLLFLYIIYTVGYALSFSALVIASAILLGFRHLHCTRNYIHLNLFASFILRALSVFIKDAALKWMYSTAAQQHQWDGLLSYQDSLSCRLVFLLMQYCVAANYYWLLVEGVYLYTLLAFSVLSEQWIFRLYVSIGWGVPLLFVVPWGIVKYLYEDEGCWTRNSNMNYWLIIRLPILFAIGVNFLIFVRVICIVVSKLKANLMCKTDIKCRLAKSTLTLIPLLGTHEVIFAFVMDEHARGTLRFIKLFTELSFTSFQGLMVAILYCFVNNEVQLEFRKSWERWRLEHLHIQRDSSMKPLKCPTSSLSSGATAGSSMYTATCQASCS

As to `CC(C)(C)OC(=O)n1c2c(c3ccccc31)C[C@H]1C(=O)N3C[C@@H](CC(=O)O)C[C@H]3[C@@H]2N1C(=O)CC1CCC(F)(F)CC1`, the EC50 is 5 nM in experiment [1] and 130 nM in experiment [3]. Further, the Emax in experiment [2] came to 100%; in experiment [5] it was 102%. For the same molecule, the Ratio EC50 in experiment [4] was 2220. Also, in experiment [6], the fold change (FC) stood at 1.2. For the same molecule, the result in [7], in [8], in [9], in experiment [10], in experiment [11] and in [12] was inactive. In addition, the result in experiment [13] and in experiment [15] was inactive. For the same molecule, the inhibition result in experiment [14] was “inactive”.
In the case of `CC(O)CCN1C[C@H]2c3c(c4ccccc4n3C(=O)OC(C)(C)C)C[C@@H](C1=O)N2C(=O)CC1CCC(F)(F)CC1` (stereo not given in full), the EC50 in [1] was found to be 1.5 nM; in experiment [3], 40 nM. Moreover, the Emax in [2] and in [5] was 100% in each case. Also, the Ratio EC50 in experiment [4] stood at 526. For the same molecule, the fold change (FC) in experiment [6] came to 0.9. The outcome in experiment [7], in experiment [8], in experiment [9], in experiment [10], in [11] and in experiment [12] was inactive. The result in experiment [13] and in experiment [15] was inactive. Further, in experiment [14], the inhibition entry is “Active”.

As a reminder, the EC50 is the concentration needed to bring the measured effect to its halfway point. As a reminder, the Emax is the size of the effect at its maximum, as opposed to the concentration needed.
